Test results published in ChEMBL document CHEMBL1131058, “Studies on quinazolines and 1,2,4-benzothiadiazine 1,1-dioxides. 8.1, 2 synthesis and pharmacological evaluation of tricyclic fused quinazolines and 1,2,4-benzothiadiazine 1,1-dioxides as potential alpha1-adrenoceptor antagonists” (J Med Chem, 1998).

What was measured:
[1] = molecular target: T1, Adrenergic receptor alpha-2 (Rattus norvegicus, UniProt P22086+P19328+P22909); assay: Displacement of clonidine from Alpha-2 adrenergic receptor of rat cortical membranes; format: cell membranes, Membrane
T1 sequence (P22086 whole entry): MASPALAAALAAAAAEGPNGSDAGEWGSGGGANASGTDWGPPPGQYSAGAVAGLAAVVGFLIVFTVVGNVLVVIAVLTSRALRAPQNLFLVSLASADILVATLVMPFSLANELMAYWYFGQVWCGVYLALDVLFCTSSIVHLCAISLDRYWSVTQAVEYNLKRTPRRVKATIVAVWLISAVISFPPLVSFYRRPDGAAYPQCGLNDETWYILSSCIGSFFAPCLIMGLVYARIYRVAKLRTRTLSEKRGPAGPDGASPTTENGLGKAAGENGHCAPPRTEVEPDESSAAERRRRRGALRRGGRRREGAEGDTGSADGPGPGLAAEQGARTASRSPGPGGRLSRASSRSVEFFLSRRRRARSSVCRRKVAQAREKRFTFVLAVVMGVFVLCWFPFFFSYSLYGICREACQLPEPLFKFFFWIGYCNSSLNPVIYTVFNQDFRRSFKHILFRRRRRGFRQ
T1 sequence (P19328 whole entry): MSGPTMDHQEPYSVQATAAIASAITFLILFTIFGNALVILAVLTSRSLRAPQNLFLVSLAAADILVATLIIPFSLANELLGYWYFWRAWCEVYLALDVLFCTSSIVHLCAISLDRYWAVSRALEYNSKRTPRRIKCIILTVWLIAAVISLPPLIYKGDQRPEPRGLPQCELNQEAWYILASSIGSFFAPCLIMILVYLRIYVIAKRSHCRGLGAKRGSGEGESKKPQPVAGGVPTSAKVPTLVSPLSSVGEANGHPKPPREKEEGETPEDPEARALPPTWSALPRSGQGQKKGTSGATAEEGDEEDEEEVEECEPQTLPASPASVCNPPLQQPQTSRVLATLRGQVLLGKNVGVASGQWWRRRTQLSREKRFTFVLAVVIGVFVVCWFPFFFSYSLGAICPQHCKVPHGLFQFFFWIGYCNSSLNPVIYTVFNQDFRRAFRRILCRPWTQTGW
T1 sequence (P22909 whole entry): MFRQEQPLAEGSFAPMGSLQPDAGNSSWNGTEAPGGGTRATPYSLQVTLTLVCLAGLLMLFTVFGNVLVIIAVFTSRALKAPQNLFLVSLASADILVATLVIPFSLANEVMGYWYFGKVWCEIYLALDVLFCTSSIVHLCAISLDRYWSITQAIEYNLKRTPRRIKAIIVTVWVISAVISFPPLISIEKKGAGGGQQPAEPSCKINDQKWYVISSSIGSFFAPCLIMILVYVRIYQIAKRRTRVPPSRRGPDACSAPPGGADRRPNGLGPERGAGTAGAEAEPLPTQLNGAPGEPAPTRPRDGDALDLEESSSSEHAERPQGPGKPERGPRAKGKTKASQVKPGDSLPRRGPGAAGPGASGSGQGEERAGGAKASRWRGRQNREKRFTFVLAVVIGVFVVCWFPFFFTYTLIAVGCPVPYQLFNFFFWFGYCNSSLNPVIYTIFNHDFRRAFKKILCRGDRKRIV
Procedure, shortened: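 α2 competition binding run in triplicate with 1 nM [³H]clonidine plus 10 mM MgCl₂ in Tris pH 7.4, 30 min at room temperature. Test compounds at 1-100 µM. Nonspecific binding defined with 10 µM clonidine. Membranes collected on GF/B filters and washed twice with cold Tris. Protein 300-400 µg per assay. Ki given as mean ± SEM of 3-6 experiments.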

[2] = molecular target: T2, Alpha-1B adrenergic receptor (Rattus norvegicus, UniProt P15823); assay: Displacement of [3H]prazosin from Alpha-1B adrenergic receptor of rat liver membrane
T2 sequence (P15823 whole entry): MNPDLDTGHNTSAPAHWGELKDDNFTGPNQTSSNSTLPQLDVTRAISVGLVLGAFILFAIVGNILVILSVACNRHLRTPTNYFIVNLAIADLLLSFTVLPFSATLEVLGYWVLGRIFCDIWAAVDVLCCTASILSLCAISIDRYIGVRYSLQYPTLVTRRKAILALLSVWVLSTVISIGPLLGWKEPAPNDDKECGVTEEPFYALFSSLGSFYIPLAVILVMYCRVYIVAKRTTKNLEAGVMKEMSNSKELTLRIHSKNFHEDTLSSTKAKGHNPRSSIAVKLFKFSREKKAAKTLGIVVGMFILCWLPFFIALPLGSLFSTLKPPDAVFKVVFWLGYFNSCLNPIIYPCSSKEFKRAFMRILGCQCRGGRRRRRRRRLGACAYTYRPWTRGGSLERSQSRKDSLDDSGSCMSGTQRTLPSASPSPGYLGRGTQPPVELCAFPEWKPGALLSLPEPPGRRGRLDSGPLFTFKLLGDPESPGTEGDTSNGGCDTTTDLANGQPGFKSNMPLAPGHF
Procedure, shortened: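 Triplicate competition binding against 0.2-0.25 nM [³H]prazosin in Tris buffer pH 7.4, 30 min at room temperature. Competitor range 0.1-200 nM. Nonspecific binding defined with 10 µM phentolamine. Reaction stopped by GF/B filtration with two cold Tris washes. Membrane protein 300-400 µg per assay. Ki calculated from the data; mean ± SEM of 3-6 experiments.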

[3] = molecular target: Histamine H1 receptor (Cavia porcellus) (UniProt P31389); assay: Compound is evaluated for binding affinity towards Histamine H1 receptor using [3H]pyrilamine in guinea pig lung at 10 uM; format: tissue-based
Sequence of Histamine H1 receptor (Cavia porcellus) (P31389 whole entry): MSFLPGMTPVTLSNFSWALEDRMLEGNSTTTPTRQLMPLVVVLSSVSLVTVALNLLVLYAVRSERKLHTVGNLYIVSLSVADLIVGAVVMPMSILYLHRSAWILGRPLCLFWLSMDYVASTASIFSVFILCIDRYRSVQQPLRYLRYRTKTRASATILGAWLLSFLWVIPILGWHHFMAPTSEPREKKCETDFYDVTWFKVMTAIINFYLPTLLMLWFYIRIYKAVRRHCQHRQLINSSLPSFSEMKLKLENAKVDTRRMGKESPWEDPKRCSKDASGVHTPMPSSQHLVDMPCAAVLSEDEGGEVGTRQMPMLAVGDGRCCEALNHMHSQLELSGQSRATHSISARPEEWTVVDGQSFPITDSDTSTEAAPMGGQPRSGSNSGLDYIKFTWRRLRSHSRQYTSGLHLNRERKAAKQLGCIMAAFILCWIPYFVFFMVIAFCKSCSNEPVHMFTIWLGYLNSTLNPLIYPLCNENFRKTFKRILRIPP
Procedure, shortened: (§1)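 Single-concentration screen at 10 µM in contract radioligand binding assays. Records whether inhibition of specific radioligand binding stayed below 50%.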

[4] = molecular target: Serotonin 1 (5-HT1) receptor (Rattus norvegicus) (UniProt P28564+P30940+P19327+P28565); assay: Compound is evaluated for binding affinity towards 5-hydroxytryptamine 1 receptor using [3H]5-HT in rat brain cortex at 10 uM; format: tissue-based; procedure, shortened: as §1
[5] = molecular target: T3, D(2) dopamine receptor (Homo sapiens, UniProt P14416); assay: Compound is evaluated for binding affinity towards recombinant human Dopamine receptor D2 using [3H]spiperone in CHO cells at 10 uM; format: cell-based; procedure, shortened: as §1
T3 sequence (P14416 whole entry): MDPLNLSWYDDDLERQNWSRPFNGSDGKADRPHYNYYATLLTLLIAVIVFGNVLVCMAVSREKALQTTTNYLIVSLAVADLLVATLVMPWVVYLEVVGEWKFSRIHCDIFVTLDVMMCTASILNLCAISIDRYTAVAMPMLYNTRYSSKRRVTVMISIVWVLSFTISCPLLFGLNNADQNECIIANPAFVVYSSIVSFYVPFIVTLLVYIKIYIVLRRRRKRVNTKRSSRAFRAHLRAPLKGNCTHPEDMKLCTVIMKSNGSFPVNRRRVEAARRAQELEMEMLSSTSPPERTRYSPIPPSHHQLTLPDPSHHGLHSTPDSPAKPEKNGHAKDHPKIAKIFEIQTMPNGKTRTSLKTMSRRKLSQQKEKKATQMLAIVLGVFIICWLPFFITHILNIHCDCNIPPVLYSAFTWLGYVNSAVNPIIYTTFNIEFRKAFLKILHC

[6] = molecular target: T3, D(2) dopamine receptor; assay: Compound is evaluated for binding affinity towards Dopamine receptor D2 using [3H]spiperone in CHO cells at 10 uM; format: cell-based

SMILES | Ki [1] [nM] | Ki [2] [nM] | inhibition [3] [%] | inhibition [4] [%] | inhibition [5] [%] | inhibition [6] [%]
COc1ccccc1N1CCN(C[C@@H]2CN=C3c4ccccc4N=C(SC)N32)CC1 | 9000 | 667 | – | – | – | –
Oc1nc2ccccc2c2ncc(CN3CCN(c4ccccc4Cl)CC3)n12 | – | – | < 50 | < 50 | < 50 | –
COc1ccccc1N1CCN(C[C@H]2CN=C3c4ccccc4NC(=O)N32)CC1 | 183 | 0.42 | – | – | – | –
COc1ccccc1N1CCN(C[C@@H]2CN=C3c4ccccc4NC(=O)N32)CC1 | > 10000 | 123 | – | – | – | –
COc1ccccc1N1CCN(C[C@H]2CN=C3c4ccccc4N=C(SC)N32)CC1 | 3500 | 1.4 | – | – | – | –
COc1ccccc1N1CCN(CC2CN3C(=O)Nc4ccccc4C3=N2)CC1 (stereo not given) | 230 | 5.5 | – | – | < 50 | < 50
COc1ccccc1N1CCN(Cc2cn3c(O)nc4ccccc4c3n2)CC1 | – | – | < 50 | < 50 | < 50 | < 50
COc1ccccc1N1CCN(Cc2cnc3c4ccccc4nc(O)n23)CC1 | – | – | < 50 | < 50 | < 50 | < 50
COc1ccccc1N1CCN(CC2CN=C3c4ccccc4N=C(SC)N32)CC1 (stereo not given) | 970 | 3.9 | – | – | – | –
